PKA-R1A activ – PKA-R1A complex activation. activation, % at 11.4 µM. actives 0.083% (n = 340,000). AID 504707. PKA-R1A dissociation, Cy5-IP20 fluorescence polarization; scaled: DMSO 0%, 113 µM cGMP 100%. P00514+P68181;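 active = percent activation above the mean of all tested compounds plus 3 SD, cut at about 19% in these data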;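 note: higher means more PKAc released from R1A so a rise in polarization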
PKA-R2B activ – PKA-R2B complex activation | P22694+P31323 | PKA-R2B holoenzyme dissociation, Cy5-IP20 fluorescence polarization; R2B truncated from residue 108, S112A mutant; 0% DMSO only, 100% 113 µM cGMP | activation, % at 11.4 µM | actives 0.079% (n = 340,000) | AID 504700;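 active = activation above a cutoff set at the mean over all compounds plus 3 SD, cut at about 18% in these data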;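 note: higher means more holoenzyme dissociation and a rise in polarization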
Rin1 Abl inh – inhibitors of human Rin1-Abl protein interaction. TR-FRET Rin1/Abl binding, biochemical. actives 0.4% (n = 360,000). inhibition, % at 7.35 µM. AID 588664; in the data active = inhibition above about 5%, passing the limit was not always enough
UCH37 inh – human UCH37 deubiquitinating enzyme inhibition; Q9Y5K5; purified proteasome/UCH37, Ub-AMC cleavage fluorescence; inhibition, % (concentration not given with the values); actives 0.33% (n = 330,000); AID 588478;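 active = mean inhibition over replicate wells above about 20%, limit read from the data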;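 note: 0% = compound-free wells with enzyme and 100% = wells lacking proteasome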
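Material: human UCH37 enzyme supplied as purified proteasome complex / Amount: 0.15 nM proteasome as dispensed / Buffer or medium: pH 7.4 Tris-HCl (50 mM) with ovalbumin, ATP-MgCl2, DTT / Times: preincubation 30 min, reaction 25 min, room temperature / Technique: AMC fluorescence from Ub-AMC cleavage, excitation 355 nm, emission 460 nm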
Rin1 Abl conf – confirmation of inhibitors of human Rin1-Abl interaction; TR-FRET Rin1-Abl binding, purified proteins; shares compounds with Rin1 Abl inh; actives 49% (n = 1,300); inhibition, % at 7.35 µM; AID 602124
GFP quench – GFP fluorescence interference artifact | AID 602125 | actives 8.5% (n = 1,300) | shares compounds with Rin1 Abl inh | inhibitors/quenchers counterscreen | inhibition, % at 6.75 µM;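 note: ABL1-eGFP fusion protein alone without its partner RIN1-SBP; 0% = protein with vehicle and 100% = wells lacking protein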
GFP quench dose – quenches GFP in dose response, Rin1-Abl counter-screen. shares compounds with Rin1 Abl inh. GFP fluorescence interference/quenching counterscreen. IC50, µM. 230 tested, under 10 active; call rule not given here;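 note: ABL1-eGFP fusion protein alone without its RIN1 binding partner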
* = called active by the depositor; · = no result given; ! = not confirmed by another sample. Rows were chosen to be rich in hits. Some 0.79% of all compounds tested hit in one or more screens of this group. Cut-off read from the data, not from the text of the source, unless noted: active = inhibition above about 6.5%; inactive = the rest.

SMILES | PKA-R1A activ | PKA-R2B activ | Rin1 Abl inh | UCH37 inh | Rin1 Abl conf | GFP quench | others
S=C(Nc1ccccc1)Nc1ccccn1 | -2 | -3 | 1 | · | · | ·
COc1ccccc1C(=O)NCC1CCN(c2ccc(S(=O)(=O)N3CCOCC3)cc2)CC1 | -4 | 9 | 22* | 4 | 13* | -1
O=c1cc(CO)oc(CN2CCCC2)c1O | 5 | -3 | 27* | 6 | 3 | 0
CN1OC[C@@H]2CN(C(=O)CCc3ccccc3)[C@H](c3ccccc3Br)C[C@@H]21 | · | · | 14* | · | 12* | 0
O=C1NC[C@H](Cc2ccccc2)N(CC2CCN(CC3CCCC3)CC2)C1=O | 4 | -2 | 1 | · | · | ·
CCCC(=O)Nc1ccc(NC(=O)C2CC2)cn1 | -2 | -5 | 1 | · | · | ·
CC[C@]12c3[nH]c4ccc(Cl)cc4c3CCN1C(=O)[C@@H](CC(=O)NCCCN(C)C)C[C@@H]2C(=O)N1CCN(C(=O)c2ccco2)CC1 | -4 | -2 | 22* | 2 | 22* | -1 | GFP quench dose=>68
CO/N=C/C(C#N)=C/c1cc(C(=O)c2ccc(F)cc2)cn1C | 1 | -3 | -1 | · | · | ·
O=C(O)c1ccc(C=NN2CCN(Cc3ccccc3)CC2)cc1 | · | · | · | 7 | · | ·
CCOc1ccc(CCNC(=O)CN2C(=O)c3cccnc3Oc3ccc(C)cc32)cc1OCC | -7 | -1 | 36* | 2 | 41* | 0 | GFP quench dose=>67
CCN(CC)CC(=O)N1N=C(c2cccs2)CC1c1ccco1 (stereo not given) | -11 | -6 | -3 | -28 | · | ·
Cn1c(=O)c2c(nc(-n3ccnc3)n2Cc2ccccc2)n(C)c1=O | -18 | 5 | 15* | 5 | 13* | 1
Oc1ccc(/C=N/N2CCCCC2)c(O)c1O | 2 | 12 | 25* | · | 32* | 6 | GFP quench dose=>68
COc1ccc(CCNC(=O)c2ccc(NC3=NC4CS(=O)(=O)CC4S3)cc2)cc1OC (stereo not given) | 0 | -6 | 18* | 3 | 22* | -1 | GFP quench dose=>68
COC(=O)c1ccc(CO/N=C2\CCCc3nonc32)cc1 | 0 | -5 | -5 | · | · | ·
O=c1c(OC2OC(CO)C(O)C(O)C2O)c(-c2ccc(O)c(O)c2)oc2cc(O)cc(O)c12 (stereo not given) | -8 | -2 | 16* | 4 | 15* | 4
CCc1c(C(=O)NN=Cc2ccco2)nnn1-c1nonc1N | · | · | · | -1 | · | ·
C[C@@H]1[C@H](O)C[C@@]23COC(=O)C2=CCC[C@@H]3[C@@]1(C)CC/C(=C/CO)CO | -13 | 4 | 9 | 2 | · | ·
O=C1C2C3C=CC(C2C(=O)N1C1CCCCC1)C1C(=O)N(C2CCCCC2)C(=O)C31 (stereo not given) | 4 | 13 | -1 | 2 | · | ·
O=C(/C=C\Nc1ccc(S(=O)(=O)Nc2ncccn2)cc1)c1ccccc1 | -11 | -9 | 3 | -1 | · | ·
CC1CCCN(CCCNC(=O)CCn2nc(-c3ccccc3)ccc2=O)C1 (stereo not given) | -3 | 4 | -1 | 0 | · | ·
C[C@@H]1NC(=O)N[C@@H]1CCCCCC(=O)O | 11 | 11 | 92* | 0 | 95* | 0 | GFP quench dose=>68
COc1ccc(C2C3=C(CC(C)(C)CC3=O)Oc3ncn(CCO)c(=N)c32)cc1OC (stereo not given) | -3 | 3 | 14* | 2 | 1 | 0
CCOC(=O)c1nnn(-c2nc(OC)nc(N3CCCC3)n2)c1-c1ccccc1 | 7 | 4 | -1 | 3 | · | ·
Cc1ccc(C(=O)OCC(=O)NCCN2C(=O)CSC2=O)cc1 | 2 | -1 | 3 | 1 | · | ·
SMILES | PKA-R1A activ | PKA-R2B activ | Rin1 Abl inh | UCH37 inh | Rin1 Abl conf | GFP quench | others
Cc1ccc(C(=O)O/N=C(\N)c2cccnc2)cc1[N+](=O)[O-] | -8 | -1 | 6.9* | 5 | -1 | -2
O=C(O)C1CCN(Cc2oc(CO)cc(=O)c2O)C1 (stereo not given) | -4 | -4 | 6 | · | · | ·
Cn1c(=O)c2c(nc(N3CCC(C(N)=O)CC3)n2CCSc2nc3ccccc3s2)n(C)c1=O | -18 | 0 | 9.7* | -11 | 7.0* | 0
Cc1nn(Cc2c(Cl)cccc2Cl)c(C)c1NC(=O)c1cnn2c(C(F)F)cc(-c3ccccc3)nc12 | 3 | -7 | 12* | 1 | -2 | 0
COc1ccc(NC(=O)CN(C)C(=O)c2cc(-c3ccco3)nc3ccccc23)cc1 | 8 | -1 | 1 | -369 | · | ·
Cn1c(=O)c2c(nc(CN3CCN(C(=O)c4ccco4)CC3)n2Cc2cccc(Cl)c2)n(C)c1=O | -3 | -2 | 7.1* | 3 | -2 | 1
O=C(NCC1CCN(c2ccc(S(=O)(=O)N3CCOCC3)cc2)CC1)Nc1ccccc1 | -8 | -6 | 1 | 2 | · | ·
Cc1cc2cc(CNC(=S)Nc3ccc(OC(F)(F)F)cc3)ccc2[nH]1 | -1 | -13 | 6.1* | 4 | 2 | 0
Oc1ccc(/C=N/N2CCOCC2)c(O)c1O | 3 | 0 | 30* | · | 33* | 7 | GFP quench dose=>68
CCOc1ccc(C(=O)Nc2nnc(C(C)C)s2)cc1OCC | -5 | -1 | 7.8* | 4 | -3 | 0
Cc1[nH]n(S(=O)(=O)c2ccccc2)c(=O)c1N=Nc1cccc(Cl)c1 | 0 | 0 | -1 | 1 | · | ·
COc1ccc(-c2csc(NC(=O)CSCC(=O)Nc3cc(C)on3)n2)cc1OC | 1 | -10 | 3 | 1 | · | ·
Cc1ccc(CNC(=O)Cc2ccc(NC3=NC4CS(=O)(=O)CC4S3)cc2)cc1 (stereo not given) | 2 | -3 | 10* | -1 | 6 | 1
Oc1ccc(N=Nc2ccc(Br)cc2)c(O)c1 | -3 | -3 | 5 | · | · | ·
CCCCC[C@@H]1C=C(C(=O)O)[C@H](c2ccc(C)cc2)N1S(=O)(=O)c1ccc(C)cc1 | 2 | -5 | -4 | 4 | · | ·
O=C1NNC(c2ccccc2)=N/C1=C\c1ccco1 | -6 | -14 | 1 | 6 | · | ·
CN(C(=O)c1ccc(NC(=O)Cc2ccc(NC(=O)C3CCN(C(=O)C4CCCC4)CC3)cc2)cc1)C1CCCC1 | -4 | 4 | 22* | 6 | 27* | -1 | GFP quench dose=>67
COc1ccc(C2=C(N)c3ccccc3C2=O)cc1 | -7 | 2 | -9 | 3 | · | ·

From PubChem BioAssay
